Columns and labels:
HCT-15 = assay: Growth inhibition of human HCT15 cells at 10 uM by sulforhodamine B assay; assay type: functional; details: read-out: GI
Summary of the method: (§1)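 Single-dose 10 µM screen by sulforhodamine B assay, reported as percent inhibition of cell proliferation. Cells grown in medium with 10% heat-inactivated FBS at 37 °C, 5% CO2, and treated at about 70% confluence or in log phase. Compounds dissolved in DMSO; controls received vehicle (<0.5% v/v).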

IMR-32 = assay: Growth inhibition of human IMR32 cells at 10 uM by sulforhodamine B assay; assay type: functional; details: read-out: GI; summary of the method: as §1
SW-620 = assay: Growth inhibition of human SW620 cells at 10 uM by sulforhodamine B assay; assay type: functional; details: read-out: GI; summary of the method: as §1
HEp-2 = assay: Growth inhibition of human Hep2 cells at 10 uM by sulforhodamine B assay; assay type: functional; details: read-out: GI; summary of the method: as §1
SK-N-SH = assay: Growth inhibition of human SK-N-SH cells at 10 uM by sulforhodamine B assay; assay type: functional; details: read-out: GI; summary of the method: as §1
SiHa [1] = assay: Growth inhibition of human SiHa cells at 10 uM by sulforhodamine B assay; assay type: functional; details: read-out: GI; summary of the method: as §1
[2] = Growth inhibition of human 502713 cells at 10 uM by sulforhodamine B assay; assay type: functional; details: read-out: GI; summary of the method: as §1
A549 = assay: Growth inhibition of human A549 cells at 10 uM by sulforhodamine B assay; assay type: functional; details: read-out: GI; summary of the method: as §1
OVCAR-5 = assay: Growth inhibition of human OVCAR5 cells at 10 uM by sulforhodamine B assay; assay type: functional; details: read-out: GI; summary of the method: as §1
DU-145 = assay: Growth inhibition of human DU145 cells at 10 uM by sulforhodamine B assay; assay type: functional; details: read-out: GI; summary of the method: as §1
HL-60 [3] = assay: Induction of apoptosis in human HL60 cells assessed as non-viable necrotic cells at 1 uM after 24 hrs using Annexin V-FITC and propidium iodide staining by flow cytometry relative to control; assay type: functional
Summary of the method: (§2)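 HL-60 cells (1 x 10^5 per 1.5 mL) treated 24 h, washed twice in PBS and stained in binding buffer with annexin V-FITC and PI. Flow cytometry with FITC in FL-1 (530 nm) and PI in FL-2 (585 nm), using quadrant statistics: lower right taken as apoptotic, upper right as post-apoptotic necrotic. Representative of three independent experiments.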

HL-60 [4] = assay: Induction of apoptosis in human HL60 cells assessed as early apoptotic cells at 1 uM after 24 hrs using Annexin V-FITC and propidium iodide staining by flow cytometry relative to control; assay type: functional; summary of the method: as §2
HL-60 [5] = assay: Induction of apoptosis in human HL60 cells assessed as late apoptotic cells at 1 uM after 24 hrs using Annexin V-FITC and propidium iodide staining by flow cytometry relative to control; assay type: functional; summary of the method: as §2
HL-60 [6] = assay: Growth inhibition of human HL60 cells after 48 hrs by MTT assay; assay type: functional, cell-based; details: HL-60, 48 h
SiHa [7] = assay: Growth inhibition of human SiHa cells after 48 hrs by MTT assay; assay type: functional, cell-based
CV-1 = assay: Growth inhibition of african green monkey CV1 cells after 48 hrs by MTT assay; assay type: cell-based; details: Chlorocebus aethiops, CV-1, 48 h
[8] = Therapeutic ratio of IC50 for african green monkey CV1 cells to IC50 for human HL60 cells; assay type: ADME, cell-based, HL-60; details: CV1 cells and HL60 cells, read-out: Ratio IC50

Structure (SMILES) | inhibition of growth at 10 µM (HCT-15) | inhibition of growth at 10 µM (IMR-32) | inhibition of growth at 10 µM (SW-620) | inhibition of growth at 10 µM (HEp-2) | inhibition of growth at 10 µM (SK-N-SH) | inhibition of growth at 10 µM (SiHa [1]) | inhibition of growth at 10 µM [2] | inhibition of growth at 10 µM (A549) | inhibition of growth at 10 µM (OVCAR-5) | inhibition of growth at 10 µM (DU-145) | Activity (HL-60 [3]) | Activity (HL-60 [4]) | Activity (HL-60 [5]) | IC50 (HL-60 [6]) | IC50 (SiHa [7]) | IC50 (CV-1) | selectivity ratio [8]
COc1ccc2nc(NC(=O)c3cccnc3Nc3ccccc3)sc2c1 | 0% | 26% | 29% | 33% | 26% | 63% | 11% | 9% | 6% | 25% |  |  |  |  |  |  | 
O=S1(=O)c2ccccc2N(c2ccccc2)c2nc(-c3cccnc3Nc3ccccc3)nn21 | 0% | 56% | 23% | 0% | 20% | 23% | 21% | 0% | 3% | 10% |  |  |  |  |  |  | 
CN1c2ccccc2S(=O)(=O)n2nc(-c3cccnc3Nc3ccccc3)nc21 | 0% | 0% | 32% | 0% | 0% | 0% | 30% | 39% | 15% | 8% |  |  |  |  |  |  | 
CC(=O)O[C@H]1C(=O)[C@@]2(C)[C@H]([C@H](OC(=O)c3ccccc3)[C@]3(O)C[C@H](OC(=O)[C@H](O)[C@@H](NC(=O)c4ccccc4)c4ccccc4)C(C)=C1C3(C)C)[C@]1(OC(C)=O)CO[C@@H]1C[C@@H]2O [PACLITAXEL] | 37% | 46% | 73% |  | 20% | 49% | 59% | 41% | 51% | 42% |  |  |  |  |  |  | 
CN1c2ccccc2S(=O)(=O)n2nc(-c3cccnc3Nc3ccc(Cl)cc3)nc21 | 0% | 3% | 34% | 0% | 3% | 13% | 28% | 28% | 10% | 9% |  |  |  |  |  |  | 
O=C(Nc1nc2ccc([N+](=O)[O-])cc2s1)c1cccnc1Nc1ccc(F)c(Cl)c1 | 0% | 3% | 34% | 61% | 3% | 13% | 28% | 78% | 3% | 9% |  |  |  |  |  |  | 
O=S1(=O)c2ccccc2N(c2ccccc2)c2nc(-c3cccnc3Nc3ccc(Cl)cc3Cl)nn21 | 0% | 11% | 27% | 25% | 23% | 23% | 19% | 66% | 8% | 20% |  |  |  |  |  |  | 
COc1ccc(Nc2ncccc2C(=O)Nc2nc3ccc(OC)cc3s2)cc1 | 0% | 40% | 43% | 0% | 44% | 55% | 21% | 20% | 8% | 22% |  |  |  |  |  |  | 
COc1ccc2nc(NC(=O)c3cccnc3Nc3ccc(F)cc3)sc2c1 | 0% | 2% | 21% | 32% | 24% | 35% | 2% | 5% | 3% | 32% |  |  |  |  |  |  | 
COc1ccc2nc(NC(=O)c3cccnc3Nc3cc(F)c(F)c(F)c3)sc2c1 | 21% | 55% | 52% | 7% | 47% | 63% | 43% | 6% | 25% | 28% |  |  |  |  |  |  | 
CC[C@@]1(O)C(=O)OCc2c1cc1n(c2=O)Cc2cc3ccccc3nc2-1 [CAMPTOTHECIN] |  |  |  |  |  |  |  |  |  |  | 52% | 17% | 11% |  |  |  | 
O=C(Nc1nc2ccc([N+](=O)[O-])cc2s1)c1cccnc1Nc1ccc(Cl)cc1 | 66% | 45% | 65% | 69% | 48% | 53% | 63% | 83% | 26% | 52% |  |  |  | 400 nM | > 50000 nM | 800 nM | 2
COc1ccc(Nc2ncccc2-c2nc3n(n2)S(=O)(=O)c2ccccc2N3C)cc1 | 0% | 15% | 24% | 13% | 20% | 11% | 13% | 70% | 4% | 8% |  |  |  |  |  |  | 
COc1ccc(Nc2ncccc2-c2nc3n(n2)S(=O)(=O)c2ccccc2N3c2ccccc2)cc1 | 0% | 0% | 14% | 10% | 0% | 0% | 2% | 0% | 2% | 5% |  |  |  |  |  |  | 
O=S1(=O)c2ccccc2N(c2ccccc2)c2nc(-c3cccnc3Nc3cc(F)c(F)c(F)c3)nn21 | 0% | 48% | 22% | 52% | 16% | 26% | 14% | 3% | 2% | 14% |  |  |  |  |  |  | 
COc1ccc2nc(NC(=O)c3cccnc3Nc3ccc(Cl)cc3Cl)sc2c1 | 24% | 6% | 10% | 17% | 14% | 16% | 4% | 0% | 4% | 17% |  |  |  |  |  |  | 
CN1c2ccccc2S(=O)(=O)n2nc(-c3cccnc3Nc3cc(F)c(F)c(F)c3)nc21 | 9% | 28% | 34% | 0% | 18% | 15% | 26% | 14% | 8% | 13% |  |  |  |  |  |  | 
COc1ccc2nc(NC(=O)c3cccnc3Nc3ccc(Cl)cc3)sc2c1 | 44% | 24% | 15% | 13% | 23% | 31% | 10% | 10% | 10% | 25% |  |  |  |  |  |  | 
O=c1[nH]cc(F)c(=O)[nH]1 [FLUOROURACIL] | 44% | 71% | 76% |  | 7% | 44% | 21% |  | 22% |  |  |  |  |  |  |  | 
O=S1(=O)c2ccccc2N(c2ccccc2)c2nc(-c3cccnc3Nc3ccc(Cl)cc3)nn21 | 0% | 31% | 68% | 57% | 27% | 30% | 18% | 46% | 1% | 6% |  |  |  |  |  |  | 
